According to ChEMBL document CHEMBL6134855, “Peptidomimetics Activating the Proteasome: A New Perspective for Parkinson's Treatment” (J Med Chem, 2025):
Active and inactive are the calls of the source. The calls are words filed in the database; no cut-off is given here. Where a SMILES comes first, the peptide text is derived from it. [ ]: non-standard residue; d: D form. NMeR = CN[C@@H](CCCNC(=N)N)C(=O)O; NMeS = CN[C@@H](CO)C(=O)O

Tests used:
[1] = Permeability of compound in PBS incubated for 22 hrs by PAMPA-BBB assay; assay type: ADME
Summary of the method: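 PAMPA-BBB with a 2% porcine brain lipid membrane. Compounds were diluted from 10 mM aqueous stocks to 500 μM in 0.1 M PBS containing 5% DMSO and incubated 22 h at 37 °C with shaking at 250 rpm. Read-out was fluorescence after reaction with 0.02% fluorescamine (absorbance at 290 nm for propranolol). Pe calculated as linear permeation velocity. Three biological replicates.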

[2] = test system: Hippocampal neuron; test: Neuroprotective activity in mouse Hippocampal neuron cells assessed as increase in cell number at 0.5 to 5 uM pretreated with preformed fibrils followed by compound treatment measured after 7 days by DAPI staining/NeuN protein immunostaining analysis; assay type: functional, cell-based; conditions: dose 0.5-5 µM, time 7.0 day
[3] = test system: Primary cortical neuron; test: Activation of 20S proteasome in mouse Primary cortical neuron cells assessed as reduction in alpha-synuclein level at 2.5 uM incubated for 7 days; assay type: cell-based; conditions: filed as activator, time 7.0 day
Summary of the method: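 E16–E17 CD1 mouse cortical neurons cultured in Neurobasal A with B-27 and GlutaMAX. Treated at DIV7 with 2.5 μM activator for 7 days; lysed at DIV14, protein by BCA. α-Synuclein quantified by Simple Western Jess automated immunoblot with total-protein normalization. n = 3 biological replicates.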

[4] = test system: HEK-293T; test: Cytotoxicity in HEK293T cells assessed as cell viability at 1 to 10 uM incubated for 24 hrs by MTT assay relative to control; assay type: toxicity, cell-based; conditions: human, dose 1-10 µM
Summary of the method: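 HEK293T cells grown 2 days, then medium replaced with compound at 1, 10, 25, 50 or 100 μM for 24 h. MTT added, formazan dissolved in DMSO, absorbance read at 570 nm. Mean of three biological replicates vs control, one-way ANOVA.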

[5] = Proteolytic stability of compound in human plasma assessed as protease-mediated degradation by measuring compound remaining at 200 uM incubated for 30 mins by UHPLC analysis; assay type: ADME, cell-free; conditions: read-out: Stability
Summary of the method: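 Compound (200 μM final, dissolved in water) incubated in human serum at 37 °C for 30 min. Samples every 5 min quenched 1:1 with 6% TCA and centrifuged. Supernatant analysed by UHPLC (UV 223 nm) for intact compound; cleavage sites identified by MS.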

[6] = test system: Hippocampal neuron; test: Neuroprotective activity in mouse Hippocampal neuron cells assessed as neuron viability at 0.5 to 2.5 uM pretreated with alpha-synuclein followed by compound addition measured after 7 days by immunostaining analysis; assay type: functional, cell-based; conditions: dose 0.5-2.5 µM, time 7.0 day
Summary of the method: (§1)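 E16.0 mouse hippocampal neurons, 25,000 per well, poly-L-lysine coated, Neurobasal/B27. Day 8: sonicated mouse α-synuclein PFFs added (2.5 μg/mL final; PBS for controls). Modulator (0.5 or 2.5 μM) added 1 h later. Day 15: PFA fixation; immunostaining for pS129-αsyn and NeuN plus DAPI; automated imaging. 3 biological, 9–11 technical replicates.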

[7] = test system: Hippocampal neuron; test: Activation of 20S proteasome in mouse Hippocampal neuron cells assessed as reduction in alpha-synuclein aggregation measured after 7 days by DAPI staining based immunofluorescence analysis; assay type: cell-based; conditions: filed as activator, dose 0.5-5 µM, time 7.0 day
[8] = test system: Hippocampal neuron; test: Neuroprotective activity in mouse Hippocampal neuron cells assessed as decrease in Lewy body-like aggregates at 0.5 to 2.5 uM pretreated with alpha-synuclein followed by compound addition measured after 7 days by immunostaining analysis; assay type: functional, cell-based; conditions: dose 0.5-2.5 µM, time 7.0 day; summary of the method: as §1
[9] = Cytotoxicity in HEK293T cells assessed as cell viability at 100 uM incubated for 24 hrs by MTT assay relative to control; assay type: toxicity, cell-based, HEK-293T; conditions: human, read-out: Activity
Summary of the method: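 HEK293T cells grown in complete medium for 2 days, then the medium was replaced with compound at 1, 10, 25, 50 or 100 μM for 24 h. MTT was added, formazan dissolved in DMSO, and absorbance read at 570 nm. Mean of three biological replicates, compared with untreated control.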

[10] = test system: HEK-293T; test: Cytotoxicity against HEK293T cells assessed as cell viability at 10 uM measured after 3 hrs by Hoechst 33342 staining based analysis; assay type: toxicity; conditions: human
Summary of the method: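 HEK293T cells in DMEM/10% FBS, seeded 3 × 10^4 per well and grown 48 h, then given 10 μM NBD-labelled modulators for 3 h. Hoechst 33342 added for the final 30 min. Cells washed with PBS and imaged by fluorescence microscopy (NBD and Hoechst channels). Three independent replicates.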

[11] = molecular target: T1, 20S proteasome (Homo sapiens) (UniProt P49721+P20618+P28074+P28062+P28065+P28072+P25786+P25787+P25788+P25789+P28066+P60900+O14818+Q8TAA3+P40306+A5LHX3+P49720+P28070+Q99436); test: Activation of human erythrocyte-derived 20S proteasome caspase-like activity using Z-LLE-AMC as substrate at 1.0 to 50 uM measured every two mins for 60 mins by fluorescence based analysis; conditions: filed as activator, dose 1-50 µM
Summary of the method: (§2)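 Latent human 20S proteasome (0.002 mg/mL, 2.8 nM) in 50 mM Tris/HCl pH 8.0 with 2% DMSO. AMC substrates at 100 μM final (ex 380/em 460 nm); Dabcyl-EDANS at 15 μM final (ex 335/em 493 nm). Modulators at 1.0–50 μM; TAT- or 6R-containing constructs at 0.5–10 μM. Read every 2 min for 60 min at 37 °C. Activity relative to DMSO-treated proteasome (100%). ≥3 independent replicates.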

[12] = molecular target: T1, 20S proteasome (Homo sapiens); test: Activation of human erythrocyte-derived 20S proteasome using Dabcyl-EDANS as FRET-type substrate at 1.0 to 50 uM measured every two mins for 60 mins by fluorescence based analysis; assay type: cell-based; conditions: filed as activator, dose 1-50 µM; summary of the method: as §2
[13] = Effect on secondary structure of drug in water at 2 mg/ml assessed as alpha-helical conformation by CD analysis; assay type: physicochemical; conditions: buffer
[14] = molecular target: T1, 20S proteasome (Homo sapiens); test: Activation of human erythrocyte-derived 20S proteasome using Dabcyl-EDANS as FRET-type substrate at higher concentration measured every two mins for 60 mins by fluorescence based analysis; assay type: cell-based; conditions: filed as activator; summary of the method: as §2
[15] = molecular target: T1, 20S proteasome (Homo sapiens); test: Activation of human erythrocyte-derived 20S proteasome chymotrypsin-like activity using Suc-LLVY-AMC as substrate at 1.0 to 50 uM measured every two mins for 60 mins by fluorescence based analysis; conditions: filed as activator, dose 1-50 µM
[16] = molecular target: T1, 20S proteasome (Homo sapiens); test: Activation of human erythrocyte-derived 20S proteasome trypsin-like activity using Boc-LRR-AMC as substrate at 1.0 to 50 uM measured every two mins for 60 mins by fluorescence based analysis; conditions: dose 1-50 µM
[17] = molecular target: T1, 20S proteasome (Homo sapiens); test: Activation of human 20S proteasome assessed as tau degradation at 10 uM by SDS-PAGE analysis relative to control; assay type: protein-complex assay; conditions: filed as activator, time 1.5 hrs
[18] = molecular target: T1, 20S proteasome (Homo sapiens); test: Activation of human 20S proteasome assessed as alpha-synuclein degradation by measuring residual activity at 10 uM by SDS-PAGE analysis relative to control; assay type: protein-complex assay; conditions: filed as activator, time 1.5 hrs
[19] = molecular target: T1, 20S proteasome (Homo sapiens); test: Activation of human erythrocyte-derived 20S proteasome chymotrypsin-like activity using Suc-LLVY-AMC as substrate assessed as fold increase in activity at 1 uM measured every two mins for 60 mins by fluorescence based analysis relative to control; conditions: filed as activator
Summary of the method: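 h20S proteasome 0.002 mg/mL (2.8 nM) in 50 mM Tris/HCl pH 8.0, 2% DMSO final. Suc-LLVY-AMC 100 μM final. Modulators 1.0–50 μM (TAT/6R constructs 0.5–10 μM). AMC fluorescence ex 380/em 460 nm read every 2 min for 60 min at 37 °C. Activity relative to DMSO-treated latent proteasome (100%); ≥3 replicates.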

[20] = molecular target: T1, 20S proteasome (Homo sapiens); test: Activation of 20S proteasome chymotrypsin-like activity in HEK293T cell lysate using Suc-LLVY-AMC as substrate assessed as fold increase in activity at 5 uM by fluorescence based analysis relative to control; assay type: subcellular; conditions: filed as activator
Summary of the method: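 Chymotrypsin-like activity read with Suc-LLVY-AMC. 1 μM bortezomib as negative control. Fold activity vs vehicle control; at least three independent replicates, one-way ANOVA with Tukey.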

[21] = molecular target: T1, 20S proteasome (Homo sapiens); test: Activation of human erythrocyte-derived 20S proteasome trypsin-like activity using Boc-LRR-AMC as substrate at 0.5 to 10 uM measured every two mins for 60 mins by fluorescence based analysis; conditions: filed as activator, dose 0.5-10 µM

Structure (SMILES)	permeability [1]	Activity [2]	Activity [3]	Activity [4]	remaining at 0.5 h, 200 µM [5] [%]	Activity [6]	Activity [8]	Activity [10]	also measured
C[C@@H](O)[C@H](NC(=O)[C@H](Cc1ccccc1)NC(=O)[C@H](Cc1ccc(O)cc1)NC(=O)CN(CCCCN)C(=O)[C@H](CCCNC(=N)N)NC(=O)[C@H](CCCNC(=N)N)NC(=O)[C@H](CCCNC(=N)N)NC(=O)[C@H](CCNC(=N)N)NC(=O)[C@H](CCCNC(=N)N)NC(=O)[C@@H](N)CCCNC(=N)N)C(=O)NCC(=O)N[C@@H](CO)C(=O)N[C@@H](CCCCN)C(=O)N[C@@H](CC(=O)O)C(=O)N[C@@H](Cc1c[nH]c2ccccc12)C(=O)N[C@@H](CCCNC(=N)N)C(=O)N[C@@H](CO)C(=O)N[C@@H](Cc1ccc(O)cc1)C(=O)N[C@@H](Cc1ccc(O)cc1)C(=O)N[C@@H](CO)C(=O)O	Permeable	Active	Active	Non-toxic	> 60	Active	Active	Non-toxic	Activity [7]: Dose-dependent-effect; viability at 24 h, 100 µM [9]: ~50%
C[C@@H](O)[C@H](NC(=O)[C@H](Cc1ccccc1)NC(=O)[C@H](Cc1ccc(O)cc1)NC(=O)[C@@H](N)CCCCN)C(=O)NCC(=O)N[C@@H](CO)C(=O)N[C@@H](CCCCN)C(=O)N[C@@H](CC(=O)O)C(=O)N[C@@H](Cc1c[nH]c2ccccc12)C(=O)N(C)[C@@H](CCCNC(=N)N)C(=O)N(C)[C@@H](CO)C(=O)N[C@@H](Cc1ccc(O)cc1)C(=O)N[C@@H](Cc1ccc(O)cc1)C(=O)N[C@@H](CO)C(=O)O (H-KYFTGSKDW[NMeR][NMeS]YYS-OH)	–	–	–	–	–	–	–	–	Activity [11]: Moderate_effect; Activity [12]: Active; Activity [13]: Active; Activity [14]: Active; Activity [15]: Active; Lower Capacity Of Activation Is Observed; Activity [16]: inactive
C[C@@H](O)[C@H](NC(=O)[C@H](Cc1ccccc1)NC(=O)[C@H](Cc1ccc(O)cc1)NC(=O)CN(CCCCN)C(=O)[C@H](CCCNC(=N)N)NC(=O)[C@H](CCCNC(=N)N)NC(=O)[C@H](CCCNC(=N)N)NC(=O)[C@H](CCC(N)=O)NC(=O)[C@H](CCCNC(=N)N)NC(=O)[C@H](CCCNC(=N)N)NC(=O)[C@H](CCCCN)NC(=O)[C@H](CCCCN)NC(=O)[C@@H](N)CCCNC(=N)N)C(=O)NCC(=O)N[C@@H](CO)C(=O)N[C@@H](CCCCN)C(=O)N[C@@H](CC(=O)O)C(=O)N[C@@H](Cc1c[nH]c2ccccc12)C(=O)N[C@@H](CCCNC(=N)N)C(=O)N[C@@H](CO)C(=O)N[C@@H](Cc1ccc(O)cc1)C(=O)N[C@@H](Cc1ccc(O)cc1)C(=O)N[C@@H](CO)C(=O)O	Permeable	Active	Active	Non-toxic	> 60	Active	Active	Non-toxic	Activity [17]: > 90%; Activity [18]: < 40%; fold change (FC) [19]: 16; fold change (FC) [20]: 4; Activity [21]: Active
